# Source: PubChem BioAssay
# Rows were chosen to be rich in hits. Some 3.9% of all compounds tested hit in one or more screens of this group.
# ABCB6 inh MLPCN = inhibitors of human ABC transporter ABCB6. fluorescence ratio to DMSO, % at 10 µM. AID 602162. 360,000 compounds, 0.19% hits. K562-ABCB6 porphyrin accumulation, flow cytometry, 1 h; hits give low values;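 active = fluorescence ratio to DMSO below 75%, the collection mean minus 3 SD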;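 also: signal is porphyrin accumulated inside mitochondria; 100% equals median channel fluorescence of DMSO control wells; lower ratio means ABCB6 inhibition with less porphyrin fluorescence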
# SR-BI DiI inh = blocks mouse SR-BI lipid uptake from DiI-HDL. Q61009. inhibition, % at 12.5 µM. 320,000 compounds, 0.96% hits. ldlA[mSR-BI] CHO cells, DiI-HDL uptake fluorescence, 3 h. AID 488896;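 active = mean replicate inhibition of at least 70% and a set share of replicates each scoring 70 or more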;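 also: 0% = median of neutral control wells and 100% = median of positive control wells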
# AHR activator = activates the human aryl hydrocarbon receptor; P35869; AHR-responsive luciferase reporter cells, luminescence; activation, % at 5 µM; 320,000 compounds, 2.5% hits; AID 2796; in the data active = activation above about 47%;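 also: 0% = vehicle wells and 100% = reference agonist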
# Target sequence (P35869 whole entry, looked up): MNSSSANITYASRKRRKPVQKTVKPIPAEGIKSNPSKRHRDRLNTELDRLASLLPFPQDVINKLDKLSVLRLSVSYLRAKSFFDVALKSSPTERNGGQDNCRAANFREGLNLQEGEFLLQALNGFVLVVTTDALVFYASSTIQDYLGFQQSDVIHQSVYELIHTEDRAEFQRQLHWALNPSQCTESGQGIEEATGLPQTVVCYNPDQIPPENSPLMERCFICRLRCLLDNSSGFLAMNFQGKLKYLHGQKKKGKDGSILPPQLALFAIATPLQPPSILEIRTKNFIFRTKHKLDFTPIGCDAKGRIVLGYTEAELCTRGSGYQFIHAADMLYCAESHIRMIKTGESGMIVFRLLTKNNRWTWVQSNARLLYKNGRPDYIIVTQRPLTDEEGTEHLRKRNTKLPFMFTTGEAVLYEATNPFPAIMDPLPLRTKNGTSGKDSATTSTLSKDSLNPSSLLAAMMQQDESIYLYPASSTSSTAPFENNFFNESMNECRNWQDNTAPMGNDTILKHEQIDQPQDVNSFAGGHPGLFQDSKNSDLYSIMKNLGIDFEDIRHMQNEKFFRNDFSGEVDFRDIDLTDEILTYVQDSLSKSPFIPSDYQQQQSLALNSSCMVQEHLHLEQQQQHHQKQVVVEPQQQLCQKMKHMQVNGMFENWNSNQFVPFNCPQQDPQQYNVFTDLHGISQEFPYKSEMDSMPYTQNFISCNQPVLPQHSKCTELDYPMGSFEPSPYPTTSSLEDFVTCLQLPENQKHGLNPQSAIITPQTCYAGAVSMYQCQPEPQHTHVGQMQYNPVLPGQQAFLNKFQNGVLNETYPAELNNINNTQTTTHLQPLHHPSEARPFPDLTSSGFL
# GAA850 FXN act = frataxin GAA850 promoter activation | HEK293 lucGAA850 FXN promoter luciferase reporter, 24 h; percent of 10 µM SAHA response | activation, % at 6 µM | 360,000 compounds, 0.56% hits | AID 540364;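 active = activation above the average of all compounds screened plus 3 SD, cutoff fixed separately per campaign, cut at about 7.5% in these data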;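 also: 0% = DMSO wells and 100% = 10 µM SAHA wells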
# HIF act = HIF pathway transcriptional activation | U2OS HRE-luciferase reporter, luminescence; normalized: DMSO 0%, desferrioxamine 100% | activation, % at 7.5 µM (by protocol) | 300,000 compounds, 0.32% hits | AID 1910;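 active = mean activation of at least 10% of the iron chelator positive control signal, with at least half of replicates also reaching 10%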
# SR-BI uptake up = activators of SR-BI mediated HDL lipid uptake. 320,000 compounds, 0.096% hits. activation, % at 12.5 µM. CHO ldlA[mSR-BI] cells, DiI-HDL uptake fluorescence, 3 h; 100 = double the neutral-control signal;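 active = mean replicate activation of at least 60% and every replicate at or above 60%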;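 also: 0% = median plate neutral-control signal and 100% = twice that signal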
#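 Test system: SR-BI-overexpressing, LDLR-lacking CHO cells; Also added: labelled HDL, 10 µg/mL; Measured by: bottom-read cell fluorescence after medium removal, ex 550/em 595 nm; Timing: 3 h uptake period with compound, 37 °C; Buffer or medium: F12, 0.5% BSA, 25 mM HEPES; Doses: single compound concentration, delivered by pin transfer.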
# GAA30 FXN cntr = GAA30 FXN promoter activation counter-screen | shares compounds with GAA850 FXN act | HEK293 lucGAA30 FXN promoter luciferase, 24 h; DMSO = 0%, 5 µM ipriflavone = 100% | activation, % at 6 µM | 1,900 compounds, 66% hits | AID 588350;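 active = mean activation above the mean of solvent-only control wells plus 3 SD, cut at about 22% in these data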;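 also: counterscreen of GAA850 promoter hits where activity marks nonselective or luminescence artifacts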
# GAA850 confirm = GAA850 FXN promoter activation confirmation; shares compounds with GAA850 FXN act; activation, % at 6 µM; AID 588351; HEK293 lucGAA850 FXN promoter luciferase reporter, 24 h; 100% = activation by SAHA; 1,900 compounds, 86% hits;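 active = mean activation above a set limit taken from the primary screen, cut at about 8% in these data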;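 also: 0% = DMSO wells and 100% = 10 µM SAHA wells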
# Numbers without * were called inactive; · = not tested or not shown.
SMILES,ABCB6 inh MLPCN,SR-BI DiI inh,AHR activator,GAA850 FXN act,HIF act,SR-BI uptake up,GAA30 FXN cntr,GAA850 confirm
CN(CC(=O)Nc1cccc(F)c1)C(=O)CCCN1C(=O)c2cccc3cccc(c23)C1=O,93,17,-12,14*,-28,-17,30*,11*
O=C(COC(=O)CNS(=O)(=O)/C=C/c1ccccc1)NC1CCS(=O)(=O)C1 (centres undefined),104,-25,2,-1,0,25,·,·
O=C(NC(=S)Nc1cccc([N+](=O)[O-])c1)c1ccccc1,99,-5,2,1,4,5,·,·
CC(=O)Oc1ccc(C2(C)CC(C)(C)NC(=S)N2C)c(OC(C)=O)c1 (centres undefined),106,-10,10,-1,-1,10,·,·
COc1ccc(C(=O)CSC#N)cc1OC,96,-21,3,12*,2,21,8,32*
CN(C)c1ccc(Cc2cc3c(O)ccc(O)c3cc(Cc3ccc(N(C)C)cc3)c2=O)cc1,106,27,·,14*,·,-27,16,23*
CC[C@@]1(C(=O)OC)N[C@H](CN(C)C(=O)Nc2ccc(OC)cc2)[C@@H]2C(=O)N(Cc3ccccc3)C(=O)[C@@H]21,99,-2,0,17*,·,2,84*,24*
Cc1ccc(C)c(C2C(=O)c3ccccc3C2=O)c1,101,-14,3,-1,-1,14,·,·
COc1ccc(C(=O)N2CC(=O)Nc3ccccc32)cc1S(=O)(=O)N1CCOCC1,100,·,2,-1,0,·,·,·
CN(c1ccccc1)c1ccc(/C=C/[N+](=O)[O-])cc1,106,18,7,16*,-4,-18,-111,-21
CCn1c2ccccc2c2cc(NC(=O)CSc3nnc(-c4ccccc4OC)n3N)ccc21,106,50,57*,8.4*,-1,-50,19,7
O=C(/C=C/c1ccco1)N(Cc1cccc(Cl)c1)C1CCS(=O)(=O)C1 (centres undefined),99,-24,-2,0,0,24,·,·
CCC(=O)Nc1ccc(C(=O)Cn2ncc(Cl)c(Cl)c2=O)cc1,103,·,3,8.7*,4,·,22*,11*
CN(C)CCNc1ccc2ncn3c4ccc(O)cc4c(=O)c1c23,246,-1,·,8.4*,·,1,-42,26*
O=C(Cn1ncc(Cl)c(Cl)c1=O)N1CCN(S(=O)(=O)c2ccc3ccccc3c2)CC1,97,-1,-2,9.7*,-3,1,-63,16*
Cc1ccc(-c2cc(-c3ccccc3)c(C#N)c(N)n2)o1,110,6,6,-2,0,-6,·,·
N#C/C(=C\C=C\c1ccccc1[N+](=O)[O-])C(=O)NC1CCCCC1,91,26,0,14*,1,-26,-34,18*
O=C(/C=C/c1ccccc1)c1ccc2c(c1)OCO2,91,0,1,4,0,0,·,·
CCOc1ccc(NC(=O)CSc2nc(=O)n(Cc3ccccn3)c3c2CCC3)cc1,96,1,0,0,0,-1,·,·
COc1ccccc1Nc1nc(-c2sc(NC(=O)c3cccc(Cl)c3)nc2C)cs1,·,·,32,·,-1,·,·,·
COc1cccc(CN(C)C(=O)CSCC(=O)Nc2ccc(C)cc2)c1OC,96,-38,0,1,0,38,·,·
O=C1CCCN1CC(O)CS(=O)(=O)Cc1ccccc1 (centres undefined),98,1,3,1,0,-1,·,·
CCOC(=O)c1[nH]c(C)c(CC(C)C)c1C,92,25,-1,8.5*,2,-25,40*,15*
COc1ccc(N2C=C3C(=O)C(C)(OC(=O)CCc4ccccc4)C(=O)C=C3C=C2c2ccc(C#N)cc2)cc1 (centres undefined),103,3,3,-1,0,-3,·,·
CSc1ccc(/C=C/c2ccc3cccc(O)c3n2)cc1,99,9,32,2,3,-9,·,·
SMILES,ABCB6 inh MLPCN,SR-BI DiI inh,AHR activator,GAA850 FXN act,HIF act,SR-BI uptake up,GAA30 FXN cntr,GAA850 confirm
COc1ccc(N=Nc2cc(C)ccc2O)cc1,92,14,-2,6,0,-14,·,·
O=S(=O)(Nc1ccc(-n2cnnn2)cc1)c1ccc(Cl)s1,96,-11,4,0,·,11,·,·
FC(F)(F)COc1ccc(-c2nnc(SCc3c(Cl)cccc3Cl)o2)cn1,102,-4,2,1,0,4,·,·
COc1ccc2ccccc2c1/C=N/Nc1ccc(Cl)c(C(=O)O)c1,98,·,10,3,0,·,·,·
COCCOC(=O)C1=C(C)NC(=O)NC1c1ccc(OC(=O)c2ccco2)c(OC)c1 (centres undefined),96,-13,0,13*,0,13,33*,10*
Clc1ccccc1-c1nnc2sc(-c3ccncc3)nn12,98,-16,17,1,1,16,·,·
Cc1ccc(Nc2nc3ccccc3[nH]2)nc1,93,1,17,9.4*,6,-1,86*,43*
CCOC(=O)N1CCN(C(=O)c2ccc(CS(=O)(=O)c3ccc(OC)cc3)o2)CC1,99,0,3,14*,·,0,20,7
CC(NC(=O)CSC(=S)N(C)C)C12CC3CC(CC(C3)C1)C2 (centres undefined),90,-22,·,9.4*,·,22,31*,14*
Cc1ccc(NC(=O)COc2ccc(-n3cnnn3)cc2)cc1C,90,16,1,-2,0,-16,·,·
Cc1ccc(Cl)cc1NC(=O)C(Cc1ccccc1)N1C(=O)C2C3CCC(C3)C2C1=O (centres undefined),106,11,2,15*,0,-11,19,9.4*
CCOc1ccccc1N1CC(C(=O)Nc2cc(S(=O)(=O)N3CCOCC3)ccc2OC(C)C)CC1=O (centres undefined),93,-16,·,10*,·,16,16,7
CCN1CCc2c(OCC(=O)Nc3cccc(C)c3C)cccc2C1=O,·,·,2,·,0,·,·,·
Cc1ccc(N(C(=O)c2csnn2)C(C(=O)NC2CCCC2)c2ccncc2)c(C)c1 (centres undefined),103,·,3,0,0,·,·,·
CN(C)S(=O)(=O)c1cc(NC(=O)CSc2nn(-c3ccc(Cl)cc3)c(=S)s2)ccc1Cl,97,36,5,11*,0,-36,14,9.1*
